From ChEMBL document CHEMBL2396524, “Design, synthesis and biological evaluation of enzymatically cleavable NSAIDs prodrugs derived from self-immolative dendritic scaffolds for the treatment of inflammatory diseases” (Bioorg Med Chem, 2013)

Tests used:
[1] = Chemical stability of the compound in phosphate buffer at pH 8 assessed as compound remaining at 0.1 uM after 48 hrs by RP-HPLC analysis; type: physicochemical; conditions: read-out: Stability
Method in brief: (§1)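 Conjugates at 0.1 µM were incubated at 37 °C in 20 mM phosphate buffer at pH 2.0, 7.0 or 8.0. Intact conjugate was measured by RP-HPLC: RP18 column, methanol/0.05 mol/l KH2PO4 pH 3.0 (60:40), 1.0 ml/min, UV 256 nm, 25 °C. Results are % remaining, mean ± SD.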

[2] = Chemical stability of the compound in phosphate buffer at pH 2 assessed as compound remaining at 0.1 uM after 48 hrs by RP-HPLC analysis; type: physicochemical; conditions: read-out: Stability; method in brief: as §1
Mus musculus [3] = test: Antiinflammatory activity in Kunming mouse assessed as inhibition of xylene-induced auricle tumefaction at 25 uM/kg, tid qd for 5 days relative to control; type: functional
Method in brief: (§2)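 Male Kunming mice (18–22 g), 10 per group, with 0.9% NaCl as the blank group. Dosing was once daily for 5 days (table footnote); the methods say t.i.d. Drug was given at molar equivalence to naproxen. 1 h after the last dose, a 7 mm xylene-soaked filter was held on the right ear for 30 s. Mice were killed 30 min later and 7 mm ear discs punched. Inhibition % = (1 − a/b)×100.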

HEK293 = test: Cytotoxicity against HEK293 cells assessed as cell viability at 2 to 32 ug/ml after 24 hrs by MTT assay; type: cell-based; conditions: human, hek293, 24 h
Method in brief: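 HEK293 cells were seeded at 2500/well and grown 24 h before compound exposure. The figure legend gives 24 h exposure; the methods give 48 h. MTT (5 mg/ml) was then added for 2.5 h at 37 °C. Formazan was dissolved in DMSO and read at 570 nm. Viability is % of control cells, mean ± SD, n = 3.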

[4] = Chemical stability of the compound in phosphate buffer at pH 7 assessed as compound remaining at 0.1 uM after 240 hrs by RP-HPLC analysis; type: physicochemical; conditions: read-out: Stability; method in brief: as §1
[5] = Chemical stability of the compound in phosphate buffer at pH 7 assessed as compound remaining at 0.1 uM after 48 hrs by RP-HPLC analysis; type: physicochemical; conditions: read-out: Stability; method in brief: as §1
[6] = Chemical stability of the compound in phosphate buffer at pH 2 assessed as compound remaining at 0.1 uM after 240 hrs by RP-HPLC analysis; type: physicochemical; conditions: read-out: Stability; method in brief: as §1
[7] = Chemical stability of the compound in phosphate buffer at pH 8 assessed as compound remaining at 0.1 uM after 240 hrs by RP-HPLC analysis; type: physicochemical; conditions: read-out: Stability; method in brief: as §1
Mus musculus [8] = test: Gastrointestinal toxicity in Kunming mouse assessed as ulcer index at 200 mg/kg, po after 4 hrs; type: organism-based; set-up: dose 200 mg/kg, route oral; conditions: in vivo
Method in brief: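 Kunming mice of either sex (18–22 g), 10 per group, were fasted 24 h. A 200 mg/kg oral dose was given as a suspension in 1% methylcellulose, and mice were killed after 4 h. Stomachs were fixed 30 min in 10% formaldehyde, opened along the greater curvature and lesion lengths measured under magnification. UI = summed lesion length (mm) per group divided by 10 animals.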

Mus musculus [9] = test: Antiinflammatory activity in Kunming mouse assessed as inhibition of xylene-induced auricle tumefaction at 22.2 uM/kg, tid qd for 5 days relative to control; type: functional; method in brief: as §2

Row | remaining at 48 h, 0.1 µM [1] | remaining at 48 h, 0.1 µM [2] | remaining at 240 h, 0.1 µM [4] | remaining at 48 h, 0.1 µM [5] | remaining at 240 h, 0.1 µM [6] | remaining at 240 h, 0.1 µM [7] | Structure (SMILES) | inhibition (INH) (Mus musculus [3]) | Activity (HEK293) | UI (Mus musculus [8]) | inhibition (INH) (Mus musculus [9])
1 | 97.3% | 95.7% | 95.9% | 96.2% | 72.3% | 79.4% | COc1ccc2cc(C(C)C(=O)OCCN(CCOC(=O)C(C)c3ccc4cc(OC)ccc4c3)CCC(=O)OCCN(CCOC(=O)CCN(CCOC(=O)C(C)c3ccc4cc(OC)ccc4c3)CCOC(=O)C(C)c3ccc4cc(OC)ccc4c3)CCC(=O)OCCN(CCOC(=O)CCN(CCOC(=O)CCN(CCOC(=O)C(C)c3ccc4cc(OC)ccc4c3)CCOC(=O)C(C)c3ccc4cc(OC)ccc4c3)CCOC(=O)CCN(CCOC(=O)C(C)c3ccc4cc(OC)ccc4c3)CCOC(=O)C(C)c3ccc4cc(OC)ccc4c3)CCC(=O)OCc3ccccc3)ccc2c1 (centres undefined) | 39.62% | Non-toxic | 6.93 | 
2 | 91.2% | 97.1% | 96.1% | 97.6% | 93.1% | 89.4% | COc1ccc2cc(C(C)C(=O)NCCCCC(NC(=O)C(C)c3ccc4cc(OC)ccc4c3)C(=O)NCCCCC(NC(=O)C(CCCCNC(=O)C(C)c3ccc4cc(OC)ccc4c3)NC(=O)C(C)c3ccc4cc(OC)ccc4c3)C(=O)NCCCCC(NC(=O)C(CCCCNC(=O)C(CCCCNC(=O)C(C)c3ccc4cc(OC)ccc4c3)NC(=O)C(C)c3ccc4cc(OC)ccc4c3)NC(=O)C(CCCCNC(=O)C(C)c3ccc4cc(OC)ccc4c3)NC(=O)C(C)c3ccc4cc(OC)ccc4c3)C(=O)OCc3ccccc3)ccc2c1 (centres undefined) | 48.18% | Non-toxic | 6.21 | 
3 | 94.5% | 97.2% | 98.4% | 99.1% | 89.9% | 79.4% | COc1ccc2cc(C(C)C(=O)OCC(COC(=O)C(C)c3ccc4cc(OC)ccc4c3)(COC(=O)C(C)c3ccc4cc(OC)ccc4c3)NC(=O)CCC(=O)OCC(COC(=O)CCC(=O)NC(COC(=O)C(C)c3ccc4cc(OC)ccc4c3)(COC(=O)C(C)c3ccc4cc(OC)ccc4c3)COC(=O)C(C)c3ccc4cc(OC)ccc4c3)(COC(=O)CCC(=O)NC(COC(=O)C(C)c3ccc4cc(OC)ccc4c3)(COC(=O)C(C)c3ccc4cc(OC)ccc4c3)COC(=O)C(C)c3ccc4cc(OC)ccc4c3)NC(=O)OCc3ccccc3)ccc2c1 (centres undefined) |  | Non-toxic | 5.94 | 49.64%
4 |  |  |  |  |  |  | COc1ccc2cc([C@H](C)C(=O)O)ccc2c1 [NAPROXEN] |  | Non-toxic | 8.26 | 
